Measured values from ChEMBL document CHEMBL4819098, “Novel 1,2,4-triazine-quinoline hybrids: The privileged scaffolds as potent multi-target inhibitors of LPS-induced inflammatory response via dual COX-2 and 15-LOX inhibition” (Eur J Med Chem, 2021).
Blank lines part the entries; values can stand above or below the molecule they belong to.

Experiments:
[1] = Inhibition of soybean 5-LOX; parameters: species or system Glycine max
[2] = target: T1, Prostaglandin G/H synthase 2 (Ovis aries, UniProt P79208); test: Inhibition of ovine COX-2 using arachidonic acid as substrate preincubated with enzyme for 5 mins followed by incubation with substrate for 5 mins by colorimetric analysis
T1 sequence (P79208 whole entry): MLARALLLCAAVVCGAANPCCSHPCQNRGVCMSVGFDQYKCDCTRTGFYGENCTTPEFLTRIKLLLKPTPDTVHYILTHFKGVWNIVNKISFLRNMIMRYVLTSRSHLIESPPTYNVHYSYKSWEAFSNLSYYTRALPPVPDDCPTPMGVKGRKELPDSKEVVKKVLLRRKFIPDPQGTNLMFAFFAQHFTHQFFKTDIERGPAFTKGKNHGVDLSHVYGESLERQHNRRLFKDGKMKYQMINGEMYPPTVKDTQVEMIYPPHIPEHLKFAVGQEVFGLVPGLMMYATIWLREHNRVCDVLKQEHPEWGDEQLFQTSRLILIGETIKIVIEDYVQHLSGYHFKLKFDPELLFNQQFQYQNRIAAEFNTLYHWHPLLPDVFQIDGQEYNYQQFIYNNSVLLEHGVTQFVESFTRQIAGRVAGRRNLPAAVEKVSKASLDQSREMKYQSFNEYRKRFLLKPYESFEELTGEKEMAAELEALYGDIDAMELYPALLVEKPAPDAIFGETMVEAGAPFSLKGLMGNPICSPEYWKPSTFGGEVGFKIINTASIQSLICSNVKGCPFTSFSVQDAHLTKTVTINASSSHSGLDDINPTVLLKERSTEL

[3] = target: T2, Prostaglandin G/H synthase 1 (Ovis aries, UniProt P05979); test: Inhibition of ovine COX-1 using arachidonic acid as substrate preincubated with enzyme for 5 mins followed by incubation with substrate for 5 mins by colorimetric analysis
T2 sequence (P05979 whole entry): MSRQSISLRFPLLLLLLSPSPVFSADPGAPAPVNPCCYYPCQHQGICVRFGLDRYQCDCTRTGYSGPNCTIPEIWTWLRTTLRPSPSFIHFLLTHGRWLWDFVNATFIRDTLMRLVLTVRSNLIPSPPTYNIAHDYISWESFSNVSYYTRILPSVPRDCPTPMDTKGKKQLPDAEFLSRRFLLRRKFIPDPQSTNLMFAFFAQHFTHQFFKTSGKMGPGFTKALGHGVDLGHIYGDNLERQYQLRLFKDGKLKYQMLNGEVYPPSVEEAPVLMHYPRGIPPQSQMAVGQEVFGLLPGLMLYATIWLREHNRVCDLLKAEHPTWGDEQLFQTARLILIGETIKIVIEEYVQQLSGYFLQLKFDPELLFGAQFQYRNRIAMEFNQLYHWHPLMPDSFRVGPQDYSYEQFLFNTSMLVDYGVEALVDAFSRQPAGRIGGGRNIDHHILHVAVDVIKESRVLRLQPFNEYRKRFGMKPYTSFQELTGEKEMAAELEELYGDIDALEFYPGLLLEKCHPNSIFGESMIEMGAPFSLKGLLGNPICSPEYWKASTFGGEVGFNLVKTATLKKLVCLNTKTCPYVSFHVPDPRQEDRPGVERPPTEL

[4] = target: T3, Prostaglandin G/H synthase 2 (Homo sapiens, UniProt P35354); test: Inhibition of COX-2 (unknown origin) using arachidonic acid as substrate preincubated with enzyme for 1 min followed by substrate addition by fluorometric analysis
T3 sequence (P35354 whole entry): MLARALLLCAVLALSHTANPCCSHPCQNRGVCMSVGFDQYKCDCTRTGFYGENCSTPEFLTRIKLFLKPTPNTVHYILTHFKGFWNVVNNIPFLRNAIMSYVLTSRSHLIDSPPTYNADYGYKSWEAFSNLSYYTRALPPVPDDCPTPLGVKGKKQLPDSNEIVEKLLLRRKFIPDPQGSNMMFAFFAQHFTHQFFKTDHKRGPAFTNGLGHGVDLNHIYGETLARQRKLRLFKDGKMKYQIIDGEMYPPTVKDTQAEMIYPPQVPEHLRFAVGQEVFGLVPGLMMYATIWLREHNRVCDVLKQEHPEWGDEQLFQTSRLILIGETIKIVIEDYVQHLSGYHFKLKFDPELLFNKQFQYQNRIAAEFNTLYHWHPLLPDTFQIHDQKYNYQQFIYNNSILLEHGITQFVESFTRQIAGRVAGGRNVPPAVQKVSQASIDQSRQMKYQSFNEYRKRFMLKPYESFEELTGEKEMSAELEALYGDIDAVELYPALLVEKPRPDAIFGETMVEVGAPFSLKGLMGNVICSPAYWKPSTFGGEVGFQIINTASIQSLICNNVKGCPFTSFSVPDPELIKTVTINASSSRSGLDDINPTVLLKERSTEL

[5] = target: T2, Prostaglandin G/H synthase 1; test: Inhibition of ovine COX-1 using arachidonic acid as substrate preincubated with enzyme for 5 mins followed by substrate addition by colorimetric analysis
[6] = tested on: RAW264.7; test: Inhibition of LPS-induced IL-6 production in mouse RAW264.7 cells preincubated for 2 hrs followed by LPS stimulation and measured after 20 hrs by ELISA; assay type: functional, cell-based
[7] = tested on: RAW264.7; test: Potency index, ratio of diclofenac sodium IC50 to test compound IC50 for inhibition of LPS-induced IL-6 production in mouse RAW264.7 cells preincubated for 2 hrs followed by LPS stimulation and measured after 20 hrs by ELISA; assay type: functional; conditions: time 22 hrs
[8] = tested on: RAW264.7; test: Inhibition of LPS-induced 15(S)-HETE production in mouse RAW264.7 cells preincubated for 2 hrs followed by LPS stimulation and measured after 20 hrs by ELISA; assay type: functional, cell-based
[9] = tested on: RAW264.7; test: Inhibition of LPS-induced TNFalpha production in mouse RAW264.7 cells preincubated for 2 hrs followed by LPS stimulation and measured after 20 hrs by ELISA; assay type: functional, cell-based
[10] = Selectivity index, ratio of IC50 for ovine COX-1 to IC50 for human recombinant COX-2
In short: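 Enzyme kit assay with ovine COX-1 and human recombinant COX-2. IC50 determined from three replicates. Selectivity index taken as IC50(COX-1)/IC50(COX-2).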

[11] = Inhibition of soybean 15-LOX using arachidonic acid or linolenic acid as substrate in presence of hydrogen peroxide incubated for 5 mins by colorimetric analysis; parameters: species or system Glycine max
[12] = tested on: RAW264.7; test: Cytotoxicity against mouse RAW264.7 cells assessed as reduction in cell viability by MTS assay; assay type: cell-based
In short: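 RAW 264.7 macrophage viability at the tested concentrations measured by MTS assay.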

[13] = tested on: RAW264.7; test: Potency index, ratio of celecoxib IC50 to test compound IC50 for inhibition of LPS-induced 15(S)-HETE production in mouse RAW264.7 cells preincubated for 2 hrs followed by LPS stimulation and measured after 20 hrs by ELISA; assay type: functional; conditions: time 22 hrs
[14] = target: T4, Prostaglandin G/H synthase 2 (Homo sapiens) (UniProt P35354); test: Potency index, ratio of diclofenac sodium IC50 to test compound IC50 for human recombinant COX-2 using arachidonic acid as substrate preincubated with enzyme for 5 mins followed by substrate addition by colorimetric analysis
T4 sequence (whole entry): T3 sequence (P35354 whole entry)

[15] = tested on: RAW264.7; test: (§1) Antioxidant activity in mouse RAW264.7 cells assessed as inhibition of LPS-induced intracellular ROS production preincubated for 2 hrs followed by LPS stimulation and measured after 20 hrs by DCFH-DA staining based fluorescence analysis; assay type: functional, cell-based
[16] = target: T3, Prostaglandin G/H synthase 2; test: Inhibition of human recombinant COX-2 using arachidonic acid as substrate preincubated with enzyme for 5 mins followed by substrate addition by colorimetric analysis
[17] = tested on: RAW264.7; test: as §1, with “Potency index, ratio of celecoxib IC50 to test compound IC50 for antioxidant” for “Antioxidant”; assay type: functional; conditions: time 22 hrs
[18] = tested on: RAW264.7; test: Potency index, ratio of celecoxib IC50 to test compound IC50 for inhibition of LPS-induced IL-6 production in mouse RAW264.7 cells preincubated for 2 hrs followed by LPS stimulation and measured after 20 hrs by ELISA; assay type: functional; conditions: time 22 hrs
[19] = target: T2, Prostaglandin G/H synthase 1; test: Inhibition of ovine COX-1 by EIA
[20] = target: T1, Prostaglandin G/H synthase 2; test: Inhibition of ovine COX-2 by EIA
[21] = target: T2, Prostaglandin G/H synthase 1; test: Inhibition of ovine COX-1 by colorimetric analysis
[22] = Inhibition of soybean 15-LOX using linolenic acid as substrate by spectrophotometric analysis; parameters: species or system Glycine max
[23] = target: T4, Prostaglandin G/H synthase 2 (Homo sapiens); test: Inhibition of COX-2 in human whole blood assessed as reduction in PGE2 production at 10 uM measured after 24 hrs by EIA; assay type: tissue-based
[24] = target: COX-1 (Prostaglandin G/H synthase 1) (Homo sapiens, UniProt P23219); test: Inhibition of COX-1 in human whole blood assessed as reduction in thromboxane B2 production at 10 uM measured after 1 hr by EIA; assay type: tissue-based
COX-1 (Prostaglandin G/H synthase 1), sequence (P23219 whole entry): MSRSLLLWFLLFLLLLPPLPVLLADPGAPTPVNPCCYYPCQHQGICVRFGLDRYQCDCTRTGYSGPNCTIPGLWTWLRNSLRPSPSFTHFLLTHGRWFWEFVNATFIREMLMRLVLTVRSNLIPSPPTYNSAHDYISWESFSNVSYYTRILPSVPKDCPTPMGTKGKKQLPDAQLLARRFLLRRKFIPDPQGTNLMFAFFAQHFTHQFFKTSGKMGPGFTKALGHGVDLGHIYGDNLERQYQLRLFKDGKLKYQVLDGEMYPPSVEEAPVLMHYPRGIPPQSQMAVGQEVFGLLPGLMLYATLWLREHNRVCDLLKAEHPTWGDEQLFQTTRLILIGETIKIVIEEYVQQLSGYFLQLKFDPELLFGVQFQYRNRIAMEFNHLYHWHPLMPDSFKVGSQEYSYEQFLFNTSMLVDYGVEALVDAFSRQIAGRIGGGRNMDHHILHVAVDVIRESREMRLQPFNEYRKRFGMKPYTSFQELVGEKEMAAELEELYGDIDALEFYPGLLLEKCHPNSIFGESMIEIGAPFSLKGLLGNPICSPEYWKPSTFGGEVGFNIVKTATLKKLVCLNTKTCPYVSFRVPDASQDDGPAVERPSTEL

[25] = target: T3, Prostaglandin G/H synthase 2; test: Inhibition of human recombinant COX-2 using arachidonic acid as substrate preincubated with enzyme for 20 mins followed by incubation with substrate for 2 mins by ADPH based fluorometric analysis
[26] = target: T2, Prostaglandin G/H synthase 1; test: Inhibition of ovine COX-1 using arachidonic acid as substrate preincubated with enzyme for 20 mins followed by incubation with substrate for 2 mins by ADPH based fluorometric analysis

Compound: COc1ccc(-c2nn(-c3ccc(Cl)cc3)cc2/C=C/c2cc(C(=O)N3CCOCC3)c3cc(Cl)ccc3n2)cc1
- IC50 [1]: 1870 nM
- IC50 [2]: 100 nM
- IC50 [3]: 11400 nM

Compound: COc1ccc2ccc(F)c(CC(=O)N/N=C/c3ccc(C(F)(F)F)cc3)c2n1
- IC50 [4]: 130 nM

Compound: CCOC(=O)c1cnn(C(=O)c2cc(-c3ccc(Cl)cc3)nc3ccc(OC)cc23)c1N
- IC50 [19]: > 50000 nM
- IC50 [20]: 260 nM

Compound: COc1ccc(/C=C2\N=C(c3cccnc3)N(c3ccccc3)NC2=O)cc1
- IC50 [21]: 100 nM

Compound: COc1ccc(C2=C(c3ccc(OC)cc3)NNC(N/N=C/c3ccc(F)cc3)=N2)cc1
- IC50 [22]: 124000 nM
- inhibition [23]: 72%
- inhibition at 1 h, 10 µM [24]: 69%

The next lines start with results.

- IC50 [5]: 12500 nM
- IC50 [6]: 7700 nM
- IC50 [8]: 170 nM
- IC50 [9]: 19200 nM
- Ratio IC50 [10]: 266
- IC50 [11]: 1810 nM
- Ratio IC50 [14]: 17.9
- IC50 [15]: 1020 nM
- IC50 [16]: 47 nM
Compound: O=c1c(Cc2ccccc2)n[nH]c(=S)n1/N=C/c1cc2cc(OCc3ccccc3)ccc2nc1O
- Ratio IC50 [7]: 1.7
- Activity [12]: Non-Toxic
- Ratio IC50 [13]: 43
- Ratio IC50 [17]: 11
- Ratio IC50 [18]: 1.5

- IC50 [25]: 1600 nM
- IC50 [26]: 480 nM
Compound: COc1ccc(-c2cc(-c3nnc(SC/C(=N/O)c4ccccc4)n3-c3ccccc3)c3ccccc3n2)cc1
